Here are results for 12 compounds from ChEMBL document CHEMBL3393040, “An Orally Available BACE1 Inhibitor That Affords Robust CNS Aβ Reduction without Cardiovascular Liabilities” (ACS Med Chem Lett, 2015).

Molecules are shown by their SMILES. Calls of active or inactive are those of the source. The calls are words filed in the database; no cut-off is given here.

Assay [1] concerns the target T1, Beta-secretase 1 (Homo sapiens, UniProt P56817). Nature of the assay: Inhibition of BACE1 in HEK293 cells stably expressing APPSW assessed as reduction in Abeta40 level incubated overnight at 0.0005 to 10 uM by ELISA method. It is filed as cell-based. Background: An ELISA detects its analyte on a solid surface through an enzyme-linked reagent.
The target in assay [2] is T1, Beta-secretase 1. Nature of the assay: Inhibition of human recombinant BACE1 pre-incubated with enzyme for 60 mins before fluorescent substrate addition FRET method.
Assay [3] concerns Rattus norvegicus. Nature of the assay: Reduction in Abeta40 level in Sprague-Dawley rat CSF at 3 mg/kg, po administered as single dose after 4 hrs by immunoassay. The class given is functional, organism-based. On the set-up: dose 3 mg/kg. Summed up:
(§1)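 Male Sprague–Dawley rats received a single oral dose. Aβ40 was measured in CSF and brain 4 h later and reported as % reduction. EC50 is expressed as unbound plasma concentration.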

The next assay concerns Rhesus monkey. Nature of the assay: Reduction in Abeta40 level in rhesus monkey CSF at 5 mg/kg, po administered as single dose by ELISA method. Particulars: Macaca mulatta. Further details: dose 5 mg/kg. It is filed as functional, organism-based. A digest of the protocol: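 Rhesus monkey time-course PD study after a 5 mg/kg oral dose, with CSF Aβ40 followed over time. An indirect response PK–PD model generated the in vivo unbound plasma IC50.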

Assay [4] relates to Rattus norvegicus. Nature of the assay: Reduction in Abeta40 level in Sprague-Dawley rat CSF at 3 mg/kg, po administered as single dose by immunoassay. It is filed as functional. A digest of the protocol:
as §1

In assay [5] the test system is Rattus norvegicus. The assay can be described thus: Reduction in Abeta40 level in Sprague-Dawley rat CSF at 10 mg/kg, po administered as single dose by immunoassay. It is filed as functional. Summed up: as §1

T1 sequence (P56817 whole entry): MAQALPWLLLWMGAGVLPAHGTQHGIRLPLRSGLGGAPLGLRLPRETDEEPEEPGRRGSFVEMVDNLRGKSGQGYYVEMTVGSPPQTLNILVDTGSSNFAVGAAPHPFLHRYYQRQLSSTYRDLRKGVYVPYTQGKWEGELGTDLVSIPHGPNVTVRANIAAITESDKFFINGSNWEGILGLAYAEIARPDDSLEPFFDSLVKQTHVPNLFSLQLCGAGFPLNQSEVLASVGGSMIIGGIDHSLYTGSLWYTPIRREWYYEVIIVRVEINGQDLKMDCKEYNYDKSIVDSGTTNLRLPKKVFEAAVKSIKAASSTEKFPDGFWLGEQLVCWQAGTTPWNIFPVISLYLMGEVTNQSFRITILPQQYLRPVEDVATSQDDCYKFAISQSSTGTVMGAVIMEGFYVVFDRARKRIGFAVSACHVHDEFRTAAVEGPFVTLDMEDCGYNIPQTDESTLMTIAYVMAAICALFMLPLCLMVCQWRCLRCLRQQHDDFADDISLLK

Regarding `NC1=N[C@@]2(CO1)c1cc(-c3cccnc3F)ccc1Oc1c2cc(N2CCC(F)(F)CC2)nc1F`, the half-inhibitory concentration (IC50) (in general, the concentration needed to halve the response being measured) on Beta-secretase 1 [1] was found to be 6 nM.

With `NC1=N[C@@]2(CO1)c1cc(-c3ncccc3F)ccc1Oc1c2cc(C2=CCCOC2)nc1F`, the figures for the IC50 at Beta-secretase 1 [2] and on Beta-secretase 1 [1] were 0.3 nM and 4 nM, respectively. For the same compound, the inhibition result in the assay on Rattus norvegicus [3] and in the assay with Rhesus monkey was “Active” throughout. On to `NC1=N[C@@]2(CO1)c1cc(-c3cccnc3F)ccc1Oc1c2cc(C2=CCOCC2)nc1F`, for which the results for the IC50 at Beta-secretase 1 [2] and at Beta-secretase 1 [1] were 0.3 nM and 4 nM, respectively.

`NC1=N[C@@]2(CO1)c1cc(-c3cccnc3F)ccc1Oc1c2cc(N2CCOCC2)nc1F`: the IC50 on Beta-secretase 1 [1] amounted to 5 nM. In addition, the inhibition in vivo (as a rule, the relative decrease from the control value, in per cent) at 3 mg/kg in the assay with Rattus norvegicus [4] was found to be 69%.

For `NC1=N[C@@]2(CO1)c1cc(-c3cccnc3F)ccc1Oc1c2cc(N2CC[C@@H](F)C2)nc1F`, the half-inhibitory concentration (IC50) on Beta-secretase 1 [2] turned out to be 0.2 nM; at Beta-secretase 1 [1], 3 nM. In the case of `NC1=N[C@@]2(CO1)c1cc(-c3cccnc3F)ccc1Oc1c2cc(-c2ccnc(F)c2)nc1F`, the IC50 at Beta-secretase 1 [2] came out at 0.4 nM; on Beta-secretase 1 [1], 6.5 nM. In addition, in the assay on Rattus norvegicus [4], the inhibition in vivo at 3 mg/kg was determined as 58%.

With `NC1=N[C@@]2(CO1)c1cc(-c3cccnc3F)ccc1Oc1c2cc(N2CCC(F)(F)C2)nc1F`, the 50% inhibitory concentration (IC50) at Beta-secretase 1 [1] was determined as 4 nM. Take `NC1=N[C@@]2(CO1)c1cc(-c3cccnc3F)ccc1Oc1c2cc(-c2ccccc2)nc1F`: the IC50 worked out at 0.7 nM at Beta-secretase 1 [2] and 8 nM on Beta-secretase 1 [1]. The same compound registered an inhibition in vivo at 10 mg/kg with Rattus norvegicus [5] of 75%. For the compound `Cc1cc(-c2cc3c(c(F)n2)Oc2ccc(-c4cccnc4F)cc2[C@@]32COC(N)=N2)ccn1`, the IC50 on Beta-secretase 1 [1] stood at 12 nM.

Consider `Cc1cc(-c2cc3c(c(F)n2)Oc2ccc(-c4cccnc4F)cc2[C@@]32COC(N)=N2)on1`, for which the values for the IC50 on Beta-secretase 1 [2] and on Beta-secretase 1 [1] were 0.3 nM and 23 nM, respectively.

With `NC1=N[C@@]2(CO1)c1cc(-c3cccnc3F)ccc1Oc1c2cc(C2=CCCCO2)nc1F`, the IC50 at Beta-secretase 1 [1] amounted to 4.8 nM. In the assay with Rattus norvegicus [4], `NC1=N[C@@]2(CO1)c1cc(-c3cccnc3F)ccc1Oc1c2cc(-c2ccncc2)nc1F` came in with an inhibition in vivo at 3 mg/kg of 36%.
